Most compounds without a hit are left out; they make up all but 2.6% or so of the library.
NadD block: inhibitors of Staphylococcus aureus NadD; hit rate 0.78% among 360,000; inhibition, % at 20 µM; purified NadD enzyme, colorimetric absorbance read-out; in the data active = inhibition above about 26%
LMPTP inh: blocks human LMPTP phosphatase | P24666 | recombinant LMPTP-A, OMFP fluorogenic substrate, fluorescence intensity | inhibition, % at 20 µM | hit rate 0.22% among 360,000;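 active = compounds that cut the enzyme signal by at least half of the control window in the single-dose screen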;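 also: plate controls were DMSO wells with enzyme plus substrate for no effect and substrate without enzyme for full effect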
Target sequence (P24666 whole entry, looked up): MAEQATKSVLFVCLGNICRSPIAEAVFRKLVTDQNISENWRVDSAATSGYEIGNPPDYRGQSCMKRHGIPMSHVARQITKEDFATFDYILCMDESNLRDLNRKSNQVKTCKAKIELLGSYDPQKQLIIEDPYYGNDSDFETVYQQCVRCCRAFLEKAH
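material = LMPTP-A | quantity = 0.625 nM enzyme | reagent = OMFP substrate, 400 µM final | buffer or medium = Bis-Tris pH 6.0, DTT, detergent | detection = endpoint fluorescence intensity from OMFP dephosphorylation | dosing = single 20 µM dose | read-out basis = % inhibition relative to no-enzyme and uninhibited control wells | control set = no-enzyme and uninhibited controls | timing = 50 min at room temperature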
rCAG RNA binder: molecules binding r(CAG) RNA repeats. r(CAG) RNA repeat, TO-PRO-1 dye displacement fluorescence. inhibition, % at 3 µM. AID 651821. hit rate 1.3% among 370,000;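 active = inhibition above the plate cutoff, the mean of all test compounds on that plate plus 3 SD, cut at about 35% in these data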;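 also: 0% = DMSO alone and 100% = 100 µM mitoxantrone as full dye displacement; higher means more dye released from RNA so lower well fluorescence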
Scp1 inh: Scp-1 (human) phosphatase inhibition; hit rate 0.88% among 340,000; inhibition, % at 20 µM; AID 493091; Recombinant Scp1, phosphopeptide, malachite green phosphate absorbance;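 active = inhibition above about 50% at 20 µM, limit read from the data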;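 also: plate controls were DMSO wells with enzyme for no effect and wells lacking enzyme for full effect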
Target sequence (Q9GZU7 76-261 limits assumed): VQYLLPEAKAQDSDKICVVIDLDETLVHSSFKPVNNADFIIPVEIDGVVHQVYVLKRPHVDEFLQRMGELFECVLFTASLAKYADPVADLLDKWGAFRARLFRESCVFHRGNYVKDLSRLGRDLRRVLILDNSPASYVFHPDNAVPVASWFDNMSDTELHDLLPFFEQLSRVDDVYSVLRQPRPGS
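Material: truncated SCP-1 phosphatase (76-261aa) / Buffer or medium: 50 mM Tris acetate pH 5.5, 0.005% Tween-20, 10 mM MgCl2 / Compound dosing: one concentration, 20 µM, with 1.0% DMSO / Incubation: 45 min room-temperature reaction, 5 min colour, 30 min stabiliser / Detection: colorimetric free-phosphate detection, absorbance 630 nm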
STEP inh: STEP (human) phosphatase inhibition. P54829. recombinant STEP, OMFP fluorogenic substrate, fluorescence. inhibition, % at 20 µM. hit rate 0.25% among 360,000;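 active = inhibition at 20 µM, scaled per plate between control wells, above about 37%, limit read from the data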;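 also: 0% = DMSO with enzyme and substrate and 100% = substrate only without enzyme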
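System: STEP phosphatase, cell-free reaction; Buffer or medium: Bis-Tris pH 6.0 buffer with DTT, detergent; Incubation: 20 min at room temperature, dark; Measured by: fluorescence, 480/540 nm.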
Numbers without * were called inactive.

For COc1ccc(C=NNc2ccc(S(=O)(=O)Nc3ccccc3C(=O)O)cc2[N+](=O)[O-])c(OC)c1 the results were NadD block 20, LMPTP inh 52*, Scp1 inh -5 and STEP inh 6.
For COc1ccc(-n2c(COc3ccc(Cl)cc3)nnc2SCc2nc3ccccc3[nH]2)cc1 the results were rCAG RNA binder 5.
NC(CSC(c1ccccc1)(c1ccccc1)c1cccc2ccccc12)C(=O)O (stereo not drawn) was read as NadD block 42*, LMPTP inh 3, Scp1 inh 2 and STEP inh 3.
For COC(=O)[C@]12C[C@H](CC(=O)NCC34CC5CC(CC(C5)C3)C4)C(=O)N(Cc3ccco3)C1=C[C@H](COCc1ccccc1)O[C@@H]2C the results were rCAG RNA binder 8.
`COCCNc1nc(NCc2cnc(C)cn2)c2sccc2n1` gave NadD block 3, LMPTP inh 53*, rCAG RNA binder 0 and STEP inh 2.
For COc1nc(OC)nc(N2CCC(C(=O)NCc3ccccc3OC)CC2)n1 the results were rCAG RNA binder 2.
For CN1CCCN(C(=O)CSc2nnc(-c3cccnc3)n2C2CCCCC2)CC1 the results were rCAG RNA binder -2.
`C/C(=N\Nc1ccc(S(=O)(=O)Nc2ccc(Cl)cc2)cc1[N+](=O)[O-])c1ccc(N2CCOCC2)cc1` gave NadD block 19, LMPTP inh 1, rCAG RNA binder 5, Scp1 inh 0 and STEP inh -1.
For c1csc(C2Nc3cccc4cccc(c34)N2)c1 the results were NadD block 31*, LMPTP inh 15, rCAG RNA binder 17, Scp1 inh 11 and STEP inh 13.
Screening COc1ccc(OC)c(/C=C2\S/C(=N/NC(=O)c3ccc4ccccc4c3)NC2=O)c1 returned NadD block 70*, LMPTP inh 7, rCAG RNA binder 16, Scp1 inh -3 and STEP inh 2.
Screening CCCCOCCCNC(=O)C[C@H]1C[C@@]2(C(=O)OC)C(=C[C@H](COCc3ccccc3)O[C@@H]2C)N(CCc2ccc(OC)c(OC)c2)C1=O returned rCAG RNA binder 0.
For O=C(O)CCCNc1cc(N2CCN(C(=O)c3ccco3)CC2)c2noc3c2c1C(=O)c1ccccc1-3 the results were NadD block 13, LMPTP inh 6, rCAG RNA binder 27, Scp1 inh 78* and STEP inh 45*.
Screening COC(=O)[C@]12C[C@H](CC(=O)N3CCSCC3)C(=O)N(Cc3cccc4ccccc34)C1=C[C@H](C(C)C)O[C@@H]2C1CC1 returned rCAG RNA binder 5.
For CC(C)c1ccc2[nH]c(O)c(N=NC(=O)c3cccc(S(=O)(=O)N4CCCCC4)c3)c2c1 the results were NadD block 31*, LMPTP inh 2, rCAG RNA binder 4, Scp1 inh -13 and STEP inh 2.
`O=c1c(Br)ccc(Br)cc1Br` gave NadD block 14, LMPTP inh 1, rCAG RNA binder 3, Scp1 inh -10 and STEP inh 74*.
`CCn1cc(C(=O)O)c(=O)c2cc(F)c(N3CCN(C(=S)NC(=O)c4cccc(C)c4)CC3)cc21` gave NadD block 5, LMPTP inh 60*, rCAG RNA binder 16, Scp1 inh -12 and STEP inh 2.
For CCN(C(=O)CN1CCN(c2nc(-c3ccccc3)cs2)CC1)c1ccccc1C the results were rCAG RNA binder 5.
For COC(=O)c1ccc(NC(=O)COc2ccccc2OC)cc1 the results were NadD block 7, LMPTP inh 1, rCAG RNA binder 0, Scp1 inh -2 and STEP inh 1.
COC(=O)c1ccc2c(c1)C(C)(C)C(/C=C/c1ccc(O)cc1)=[N+]2C was read as NadD block 27, LMPTP inh 7, rCAG RNA binder -46, Scp1 inh 99* and STEP inh -6.
Screening C=CCN1C(=O)[C@H](CC(=O)N2CCCC2)[C@@]2(C(=O)OCC)CCCC=C12 returned rCAG RNA binder 1.
`COc1ccc(OCc2cccc(C(=O)O)c2)cc1` gave NadD block -2, LMPTP inh -2, rCAG RNA binder 3, Scp1 inh -2 and STEP inh 2.
CC(C)C[C@@H]1COc2cc(Br)ccc2S(=O)(=O)N1Cc1cn(Cc2ccc(C(F)(F)F)cc2)nn1 was read as rCAG RNA binder 0.
